Bioassay records from PubChem BioAssay.
esBAF inh: SWI/SNF esBAF complex inhibition; reporter increase, % at 12.5 µM; mouse ES cells, Bmi1-luciferase knock-in reporter, 24 h; 100% = twice the neutral-well signal; actives 2% (n = 350,000); AID 602393; in the data active = activation above about 40%;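 note: 0% = median of the plate's neutral control wells and 100% = double that signal; a rise in the Bmi1 reporter signal indicates esBAF inhibition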
CASP6 VEID inh: caspase-6 (human) enzyme inhibition; purified caspase-6, Z-VEID-R110 cleavage fluorescence; AID 686996; actives 0.53% (n = 350,000); P55212; inhibition, % at 12.5 µM;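 active = mean inhibition across replicates at least about 35%, with every replicate also reaching that limit, limit read from the data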;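 note: 0% = median of neutral control wells and 100% = no fluorescence left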
XiGFP reactiv: reactivates the inactive X chromosome in mouse fibroblasts; XiGFP mouse fibroblasts, % GFP-positive cells imaging, 3 d; cells co-treated with 5-aza-dC sensitizer; scaled so ellipticine positive control = 100%; activation, % at 7.58 µM; actives 0.055% (n = 360,000);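 active = mean normalized replicate activation at least 10% and every replicate at or above 10%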;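 note: 0% = median of on-plate neutral control wells and 100% = ellipticine 6 µM median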
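Material: XiGFP fibroblasts, SV40-immortalized; Buffer or medium: DMEM containing 5-aza-dC; Compound dosing: single point; Times: 3 days compound exposure.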
NSD2 HMT inh: inhibitors of human histone methyltransferase NSD2; NSD2 peptide methylation, AlphaScreen, 120 min; inhibition, % at 12.5 µM; actives 0.54% (n = 310,000); in the data active = inhibition above about 50%
Target sequence (O96028 whole entry, looked up): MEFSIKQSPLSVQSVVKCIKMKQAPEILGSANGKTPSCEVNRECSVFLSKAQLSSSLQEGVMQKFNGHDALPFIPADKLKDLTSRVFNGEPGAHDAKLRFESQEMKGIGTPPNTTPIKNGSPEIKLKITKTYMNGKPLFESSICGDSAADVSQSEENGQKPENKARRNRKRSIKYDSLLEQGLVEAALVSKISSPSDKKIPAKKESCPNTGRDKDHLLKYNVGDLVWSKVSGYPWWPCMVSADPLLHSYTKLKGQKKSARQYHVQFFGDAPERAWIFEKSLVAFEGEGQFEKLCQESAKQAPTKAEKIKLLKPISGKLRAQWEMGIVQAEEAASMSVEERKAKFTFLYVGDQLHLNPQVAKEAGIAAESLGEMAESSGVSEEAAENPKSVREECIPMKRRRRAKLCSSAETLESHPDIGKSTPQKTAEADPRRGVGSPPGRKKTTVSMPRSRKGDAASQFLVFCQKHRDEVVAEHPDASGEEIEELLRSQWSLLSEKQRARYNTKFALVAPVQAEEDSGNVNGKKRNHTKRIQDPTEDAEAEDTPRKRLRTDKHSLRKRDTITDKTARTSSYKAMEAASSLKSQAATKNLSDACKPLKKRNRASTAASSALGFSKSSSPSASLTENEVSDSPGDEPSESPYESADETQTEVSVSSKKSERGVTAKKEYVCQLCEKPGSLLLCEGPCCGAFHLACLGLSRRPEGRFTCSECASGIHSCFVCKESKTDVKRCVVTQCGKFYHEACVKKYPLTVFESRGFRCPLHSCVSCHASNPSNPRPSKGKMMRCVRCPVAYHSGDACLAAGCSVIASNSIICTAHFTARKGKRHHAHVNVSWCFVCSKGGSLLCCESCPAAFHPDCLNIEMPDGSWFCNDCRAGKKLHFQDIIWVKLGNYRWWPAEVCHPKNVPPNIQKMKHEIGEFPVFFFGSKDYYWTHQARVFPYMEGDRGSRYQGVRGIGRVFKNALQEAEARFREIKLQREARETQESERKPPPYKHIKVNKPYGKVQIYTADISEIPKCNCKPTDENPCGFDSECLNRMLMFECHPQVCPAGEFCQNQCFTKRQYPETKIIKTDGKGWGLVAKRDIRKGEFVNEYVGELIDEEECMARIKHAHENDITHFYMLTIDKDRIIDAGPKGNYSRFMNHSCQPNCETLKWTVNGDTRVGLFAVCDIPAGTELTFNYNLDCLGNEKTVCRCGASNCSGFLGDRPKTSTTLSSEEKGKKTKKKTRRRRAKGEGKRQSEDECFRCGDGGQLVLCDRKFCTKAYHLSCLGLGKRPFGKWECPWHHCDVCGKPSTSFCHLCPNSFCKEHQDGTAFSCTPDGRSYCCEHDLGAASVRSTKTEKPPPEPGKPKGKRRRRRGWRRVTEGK
Wnt bcat act: activates Wnt/beta-catenin signaling in a reporter cell assay; activation, % at 9.35 µM; activator, plate reader; actives 1.2% (n = 300,000); in the data active = activation above about 30%, passing the limit was not always enough;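 note: 0% = neutral control wells and 100% = positive control wells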
MITF TRPM1 HTS: MITF TRPM1 promoter activation in melanoma cells. actives 0.75% (n = 300,000). AID 588334. activation, % at 12.5 µM. SK-MEL-5 TRPM1-promoter luciferase, 24 h; % of positive control, neutral wells = 0;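 active = mean activation of at least 80% with every replicate also reaching 80%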;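 note: 0% = neutral control wells and 100% = parthenolide positive control wells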
AlphaScreen art: AlphaScreen assay artifact in NSD2 counter-screen; shares compounds with NSD2 HMT inh; AlphaScreen artifact counterscreen, preloaded methylated H4 peptide; AC35, µM (series often up to 10 µM), for the others: top-dose activity change, negative = signal loss; actives 9.4% (n = 1,500); AID 1053174; call rule not given here
An asterisk follows results filed as active. Compounds with a hit are over-represented: about 3% of the library has one in this group of screens.

`COc1ccc(C#Cc2ccc([C@H]3[C@H]4CN(C(=O)Cc5cccnc5)CCCCN4[C@H]3CO)cc2)cc1` gave CASP6 VEID inh 3 and XiGFP reactiv 0.
For O=[N+]([O-])c1ccc(N2CCCC2)c2ccncc12 the results were CASP6 VEID inh 3, XiGFP reactiv 0, NSD2 HMT inh 71*, Wnt bcat act -1, MITF TRPM1 HTS -3 and AlphaScreen art -4%.
C=C(C)c1cccc(C(C)(C)NC(=O)NC2CN3CCC2CC3)c1 (centres undefined) was read as esBAF inh -1, NSD2 HMT inh 51* and AlphaScreen art 0%.
Screening CC[n+]1c(/C=C/C=C/c2ccc(N(C)C)cc2)sc2ccccc21 returned CASP6 VEID inh 0, XiGFP reactiv 1, NSD2 HMT inh 81*, Wnt bcat act -17 and AlphaScreen art 3.7µM*.
Screening O=C(Cc1cccnc1)N1CCCCN2[C@@H](CO)[C@H](c3ccc(C#CC4CC4)cc3)[C@@H]2C1 returned CASP6 VEID inh 0.
C[C@H]1CCCC(=O)CCC/C=C/c2cc(O)cc(O)c2C(=O)O1 was read as esBAF inh 12, CASP6 VEID inh -1, XiGFP reactiv 0, Wnt bcat act -2 and MITF TRPM1 HTS -6.
`CCn1nc(/C=C/c2ccccc2)nc2c(=O)n(C)c(=O)nc1-2` gave XiGFP reactiv 0, NSD2 HMT inh active, Wnt bcat act -2, MITF TRPM1 HTS -104 and AlphaScreen art -1%.
For COC(=O)C1=Nc2ccccc2/C1=C\c1c(O)n(-c2ccc(OC)cc2)c(=O)[nH]c1=O the results were esBAF inh -4, NSD2 HMT inh 3 and MITF TRPM1 HTS -16.
O=C1NC(=O)N(c2ccccc2)C(=O)/C1=C/c1ccoc1 was read as esBAF inh 7, XiGFP reactiv 0, NSD2 HMT inh 51*, Wnt bcat act 0, MITF TRPM1 HTS -22 and AlphaScreen art -6%.
CCOC(=O)[C@@H]1[C@@H]2NC(=S)N[C@@]1(C)Oc1ccccc12 was read as CASP6 VEID inh -2.
COc1ccc(N2C(=O)/C(=C/c3ccc(N(C)C)o3)C(=O)NC2=S)cc1 was read as esBAF inh -3, CASP6 VEID inh 11, XiGFP reactiv 0, Wnt bcat act -1 and MITF TRPM1 HTS 5.
CCn1nc(-c2cccs2)nc2c(=O)n(C)c(=O)nc1-2 was read as esBAF inh -24 and MITF TRPM1 HTS -100.
CC[n+]1c(/C=C/N(C)c2ccccc2)sc2ccc(Cl)cc21 was read as esBAF inh -26, NSD2 HMT inh 28, Wnt bcat act -10 and MITF TRPM1 HTS -65.
CN(C)c1ccc(/C=C/C=C/c2sc3ccccc3[n+]2C)cc1 was read as CASP6 VEID inh 6, XiGFP reactiv 0, NSD2 HMT inh 57*, Wnt bcat act -8 and AlphaScreen art 10µM*.
COC(=O)c1nc(-c2ccc3c(n2)C(=O)C(N)=C(OC)C3=O)c(N)c(-c2ccc(OC)c(OC)c2O)c1C was read as esBAF inh -9, CASP6 VEID inh 54*, XiGFP reactiv 0, NSD2 HMT inh 55*, Wnt bcat act 0, MITF TRPM1 HTS -97 and AlphaScreen art -2%.
COc1ccc(CN2C(=O)NC(=O)/C(=C\c3ccco3)C2=O)cc1 was read as esBAF inh -2, CASP6 VEID inh 82*, XiGFP reactiv 0, NSD2 HMT inh 51*, Wnt bcat act -13, MITF TRPM1 HTS -10 and AlphaScreen art -11%.
For COc1cc(O)cc2c1C(=O)OC(C)CCCC(=O)CCC/C=C\2 (centres undefined) the results were esBAF inh -3, CASP6 VEID inh 3, XiGFP reactiv 0, NSD2 HMT inh 54*, Wnt bcat act -2, MITF TRPM1 HTS -2 and AlphaScreen art -1%.
For CCOc1cccc(N2C(=O)/C(=C/c3ccco3)C(=O)NC2=S)c1 the results were esBAF inh -5, CASP6 VEID inh 87*, XiGFP reactiv 0, NSD2 HMT inh 123*, Wnt bcat act -1 and AlphaScreen art 2.6µM*.
Screening CCN1[C@@H]2Cn3c(ccc(-c4ccc(OC)cc4)c3=O)[C@H]1[C@@H](C(=O)OC)[C@@H]2CO returned esBAF inh -8, CASP6 VEID inh -2 and XiGFP reactiv 0.
For COC(=O)[C@@H]1[C@@H](CO)[C@@H]2Cn3c(ccc(C4=CCCCC4)c3=O)[C@H]1N2C(=O)CC1CC1 the results were esBAF inh -1, CASP6 VEID inh 4 and XiGFP reactiv 0.
For COc1cc(/C=C2/C(=O)NC(=O)N(c3ccccc3)C2=O)ccc1O the results were CASP6 VEID inh 8, XiGFP reactiv 0, NSD2 HMT inh 7 and MITF TRPM1 HTS -1.
For COC(=O)[C@H]1[C@H](CO)[C@H]2Cn3c(cccc3=O)[C@@H]1N2C(=O)C1CC1 the results were esBAF inh 0, CASP6 VEID inh -1 and XiGFP reactiv 0.
Screening CN(C)C(CNC(=O)Cc1ccc(Br)cc1)c1ccccc1 (centres undefined) returned esBAF inh -8, CASP6 VEID inh -1, XiGFP reactiv 0, NSD2 HMT inh 53*, Wnt bcat act 1 and AlphaScreen art -7%.
For Cc1ccccc1-c1ccc([C@@H]2[C@H](CO)N3CCCCN(C(=O)Cc4ccccn4)C[C@@H]23)cc1 the results were CASP6 VEID inh 0 and XiGFP reactiv 0.
Screening COC(=O)C1=Nc2ccccc2/C1=C\c1c(O)n(-c2ccc(Br)cc2)c(=O)[nH]c1=O returned CASP6 VEID inh 16, XiGFP reactiv 0, NSD2 HMT inh 61*, Wnt bcat act -2, MITF TRPM1 HTS -7 and AlphaScreen art 0%.
O=[N+]([O-])c1ccc(NC2CCCC2)c2ccncc12 was read as esBAF inh -11, NSD2 HMT inh 9 and MITF TRPM1 HTS -3.
`COc1ccc(C#Cc2ccc([C@H]3[C@H]4CN(C(=O)Cc5ccncc5)CCCCN4[C@H]3CO)cc2)cc1` gave CASP6 VEID inh 0 and XiGFP reactiv 0.
Screening COc1ccc(C#Cc2ccc([C@H]3[C@@H](CO)N4CCCCN(C(=O)Cc5ccncc5)C[C@@H]34)cc2)cc1 returned CASP6 VEID inh 1 and XiGFP reactiv 2.
